Laboratory results: ChEMBL document CHEMBL1132173, “Novel derivatives of 2-pyridinemethylamine as selective, potent, and orally active agonists at 5-HT1A receptors” (J Med Chem, 1999)

Tests used:
[1] = system: Rattus norvegicus; assay: Effective intraperitoneal dose in vivo in rat after 60 mins to induce lower lip retraction; assay type: functional; conditions: ip, 1 h
How it was run: (§1)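 Observed in 10 min windows centred 15 and 60 min post-dose, 10 s each minute, scoring lower lip retraction present or absent (0–10).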

[2] = system: Rattus norvegicus; assay: Effective intraperitoneal dose in vivo in rat after 15 mins to induce lower lip retraction; assay type: functional; conditions: ip, 0.25 h; how it was run: as §1
[3] = target: T1, 5-hydroxytryptamine receptor 1A (Homo sapiens, UniProt P08908); assay: In vitro effective concentration required to inhibit forskolin-stimulated cAMP levels in HA7 cells expressing human 5-HT1A receptor; assay type: functional, cell-based
T1 sequence (P08908 whole entry): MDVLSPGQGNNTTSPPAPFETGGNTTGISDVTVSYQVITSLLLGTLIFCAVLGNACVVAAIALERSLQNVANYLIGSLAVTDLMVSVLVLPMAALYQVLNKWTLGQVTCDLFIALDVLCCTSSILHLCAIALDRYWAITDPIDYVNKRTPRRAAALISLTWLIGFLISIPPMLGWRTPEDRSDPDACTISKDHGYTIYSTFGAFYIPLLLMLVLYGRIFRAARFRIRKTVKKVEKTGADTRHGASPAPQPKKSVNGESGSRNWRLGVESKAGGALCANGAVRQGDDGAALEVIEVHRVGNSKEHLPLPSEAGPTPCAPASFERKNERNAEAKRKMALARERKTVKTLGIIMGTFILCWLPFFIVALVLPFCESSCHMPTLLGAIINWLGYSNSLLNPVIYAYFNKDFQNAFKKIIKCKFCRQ
How it was run: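 HeLa HA7 cells stably expressing human 5-HT1A, at 80–90% confluency, antibiotic-free for 24 h. Preincubated 10 min at RT in DMEM/10 mM Hepes, then drug at 0.1 nM–100 µM with 100 µM forskolin and 100 µM IBMX for 10 min at RT. Stopped with 0.1 N HCl; cAMP by radioimmunoassay as % of forskolin control; pEC50.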

[4] = target: T2, Adrenergic receptor alpha-1 (Rattus norvegicus, UniProt P15823+P23944+P43140); assay: Binding affinity towards Alpha-1 adrenergic receptor using prazosin as a radioligand in rat cortex
T2 sequence (P15823 whole entry): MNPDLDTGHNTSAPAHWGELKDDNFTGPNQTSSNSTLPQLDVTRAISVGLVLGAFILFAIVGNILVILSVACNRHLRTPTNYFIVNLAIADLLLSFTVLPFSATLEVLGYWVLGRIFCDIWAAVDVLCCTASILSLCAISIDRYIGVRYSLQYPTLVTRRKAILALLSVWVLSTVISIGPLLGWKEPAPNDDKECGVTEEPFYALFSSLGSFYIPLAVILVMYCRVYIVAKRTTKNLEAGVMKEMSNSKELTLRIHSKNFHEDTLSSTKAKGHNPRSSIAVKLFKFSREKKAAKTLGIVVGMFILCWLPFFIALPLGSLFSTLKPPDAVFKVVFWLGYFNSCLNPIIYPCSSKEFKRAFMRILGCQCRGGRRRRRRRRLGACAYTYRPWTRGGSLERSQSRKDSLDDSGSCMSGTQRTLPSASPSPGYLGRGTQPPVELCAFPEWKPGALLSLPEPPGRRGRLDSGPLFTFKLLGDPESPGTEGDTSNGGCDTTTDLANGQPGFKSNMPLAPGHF
T2 sequence (P23944 whole entry): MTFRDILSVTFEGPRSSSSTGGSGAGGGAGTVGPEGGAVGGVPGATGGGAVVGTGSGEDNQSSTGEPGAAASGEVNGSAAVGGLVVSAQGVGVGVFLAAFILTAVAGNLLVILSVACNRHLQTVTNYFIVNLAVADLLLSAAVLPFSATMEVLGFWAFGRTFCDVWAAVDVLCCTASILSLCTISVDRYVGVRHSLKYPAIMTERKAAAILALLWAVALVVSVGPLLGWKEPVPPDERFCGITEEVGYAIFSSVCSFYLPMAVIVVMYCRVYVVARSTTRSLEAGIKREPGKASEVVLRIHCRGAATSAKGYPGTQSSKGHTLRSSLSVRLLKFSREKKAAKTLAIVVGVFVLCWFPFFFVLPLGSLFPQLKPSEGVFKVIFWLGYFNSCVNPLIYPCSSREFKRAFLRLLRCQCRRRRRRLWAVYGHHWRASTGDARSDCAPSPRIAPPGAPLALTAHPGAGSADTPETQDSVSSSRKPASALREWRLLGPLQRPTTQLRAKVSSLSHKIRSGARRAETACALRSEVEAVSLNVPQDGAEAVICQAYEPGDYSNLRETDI
T2 sequence (P43140 whole entry): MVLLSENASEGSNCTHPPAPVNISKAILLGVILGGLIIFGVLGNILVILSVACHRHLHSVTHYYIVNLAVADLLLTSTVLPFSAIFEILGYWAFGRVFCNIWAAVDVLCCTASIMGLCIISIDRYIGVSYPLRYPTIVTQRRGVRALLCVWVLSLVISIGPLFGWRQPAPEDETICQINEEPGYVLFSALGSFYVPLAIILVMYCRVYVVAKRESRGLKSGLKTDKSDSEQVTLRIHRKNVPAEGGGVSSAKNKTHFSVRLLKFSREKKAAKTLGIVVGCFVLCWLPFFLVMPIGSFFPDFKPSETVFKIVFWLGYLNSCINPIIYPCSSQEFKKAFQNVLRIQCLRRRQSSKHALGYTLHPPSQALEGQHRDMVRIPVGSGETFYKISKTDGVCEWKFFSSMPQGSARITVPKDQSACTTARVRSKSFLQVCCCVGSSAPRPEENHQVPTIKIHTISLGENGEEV
How it was run: (§2)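 Rat tissue membranes, competition against radioligand at 23 °C. Nonspecific binding: 5-HT for 5-HT1A (30 min), (+)-butaclamol for D2 (60 min), phentolamine for α1 (30 min). Tris HCl 50 mM pH 7.4 buffers. Filtration through glass-fibre filters, then scintillation counting. Run in triplicate; IC50 by nonlinear regression; Ki by Cheng–Prusoff; mean pKi of three determinations.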

[5] = target: T3, 5-hydroxytryptamine receptor 1A (Rattus norvegicus, UniProt P19327); assay: Binding affinity towards 5-hydroxytryptamine 1A receptor in rat cortex using [3H]8-OH-DPAT as a radioligand; how it was run: as §2
T3 sequence (P19327 whole entry): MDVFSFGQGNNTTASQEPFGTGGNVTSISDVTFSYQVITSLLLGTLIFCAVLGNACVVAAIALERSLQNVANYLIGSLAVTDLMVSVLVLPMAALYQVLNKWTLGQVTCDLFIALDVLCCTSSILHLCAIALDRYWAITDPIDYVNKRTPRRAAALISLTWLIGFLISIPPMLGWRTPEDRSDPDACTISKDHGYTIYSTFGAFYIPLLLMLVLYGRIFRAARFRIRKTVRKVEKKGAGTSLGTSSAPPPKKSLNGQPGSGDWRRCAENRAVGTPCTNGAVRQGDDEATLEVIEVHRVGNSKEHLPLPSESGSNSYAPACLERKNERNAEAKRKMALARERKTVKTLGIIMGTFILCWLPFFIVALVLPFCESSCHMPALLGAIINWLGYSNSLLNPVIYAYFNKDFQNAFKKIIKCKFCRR

[6] = system: Rattus norvegicus; assay: Induction of lower lip retraction in rat 60 min after administration, effective peroral dose determined in vivo; assay type: functional; conditions: po, 1 h; how it was run: as §1
[7] = target: D(2) dopamine receptor (Rattus norvegicus, UniProt P61169); assay: Binding affinity towards Dopamine receptor D2 in rat striatum using YM-09151-2 as a radioligand; assay type: tissue-based; how it was run: as §2
[8] = species on record: Rattus norvegicus; assay: Potency to produce a significant inhibition of immobility in the rat.; assay type: functional
How it was run: (§3)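 Rat forced swim, 5 min test 24 h after a 15 min pre-swim, with oral dose (10 mL/kg) 60 min before the test, n = 10 per dose. Significant response: immobility <138 s, a value seen in <5% of vehicle controls. ED50 by linear interpolation of % responders.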

[9] = species on record: Rattus norvegicus; assay: Maximum inhibition of immobility in the rat.(Expressed as percentage of immobility observed in vehicle controls); assay type: functional
How it was run: (§4)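 Rat forced swim: 15 min pre-swim in 17 cm water at 25 °C, then 5 min test 24 h later with blind scoring of immobility. Oral dosing (10 mL/kg) 60 min before the test, n = 10 per dose. Inhibition is the difference in median immobility from vehicle controls, as % of the control median.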

[10] = species on record: Rattus norvegicus; assay: Potency to produce a significant inhibition of immobility in rat; assay type: functional; how it was run: as §3
[11] = species on record: Rattus norvegicus; assay: Maximum inhibition of immobility in the rat (Expressed as percentage of immobility observed in vehicle controls); assay type: functional; how it was run: as §4
[12] = system: Rattus norvegicus; assay: Effective dose in vivo in rat to induce lower lip retraction; assay type: functional; how it was run: as §1
[13] = species on record: Rattus norvegicus; assay: Potency to produce a significant inhibition of immobility in the rat; assay type: functional; how it was run: as §3

Sequence of D(2) dopamine receptor (P61169 whole entry): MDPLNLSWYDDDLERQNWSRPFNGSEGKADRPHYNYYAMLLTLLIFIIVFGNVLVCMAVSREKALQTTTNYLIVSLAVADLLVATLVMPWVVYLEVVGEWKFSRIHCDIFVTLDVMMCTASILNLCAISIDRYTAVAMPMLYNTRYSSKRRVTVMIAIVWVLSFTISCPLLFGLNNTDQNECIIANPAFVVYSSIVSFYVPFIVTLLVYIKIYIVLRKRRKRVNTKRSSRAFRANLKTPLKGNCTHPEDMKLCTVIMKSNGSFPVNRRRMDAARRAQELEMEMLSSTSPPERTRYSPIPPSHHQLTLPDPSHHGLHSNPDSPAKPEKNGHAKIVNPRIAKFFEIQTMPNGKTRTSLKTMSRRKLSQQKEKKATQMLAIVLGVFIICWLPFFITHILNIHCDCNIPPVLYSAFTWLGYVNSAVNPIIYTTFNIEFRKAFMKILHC

Compound	ED50 [1] [mg/kg]	ED50 [2] [mg/kg]	EC50 [3] [nM]	Log Ki [4]	Ki [5] [nM]	ED50 [6] [mg/kg]	Ki [7] [nM]	ED50 [8] [mg/kg]	Inhibition [9] [%]	ED50 [10] [mg/kg]	Inhibition [11] [%]	ED50 [12] [mg/kg]	ED50 [13] [mg/kg]
O=C(c1ccc(Cl)c(Cl)c1)N1CCC(F)(CNCc2cccc(-c3cccs3)n2)CC1	0.32	0.32	12	-6.72	1.23	1.3	457	–	–	–	–	–	–
Cc1ccc(C(=O)N2CCC(F)(CNCc3cccc(N(C)C)n3)CC2)cc1Cl	0.08	0.08	5.75	-6.86	0.269	0.32	129	–	–	–	–	–	–
CN(C)c1cccc(CNCC2(F)CCN(C(=O)c3ccc(F)c(Cl)c3)CC2)n1	0.11	0.29	3.63	-6.68	–	0.16	–	0.16	>80	–	–	–	–
O=C(c1ccc(F)c(Cl)c1)N1CCC(F)(CNCc2cccc(-c3ccco3)n2)CC1	0.11	0.08	3.47	-6.12	–	0.32	–	–	–	0.09	>80	–	–
CN(C)c1cccc(CNCC2(F)CCN(C(=O)c3cccc(Cl)c3)CC2)n1	0.11	0.08	10	-6.81	0.0977	0.32	617	–	–	–	–	–	–
O=C(c1ccc(Cl)c(Cl)c1)N1CCC(F)(CNCc2cccc(-c3ccco3)n2)CC1	0.23	0.16	2.63	-6.39	1.05	0.32	1200	–	–	–	–	–	–
O=C(c1ccc(Cl)c(Cl)c1)N1CCC(F)(CNCc2cccc(-n3cccn3)n2)CC1	–	–	28.2	–	0.204	–	–	–	–	–	–	1.3	–
CNc1cccc(CNCC2(F)CCN(C(=O)c3ccc(Cl)c(Cl)c3)CC2)n1	0.23	0.11	6.61	-6.92	–	0.32	–	–	–	–	–	–	–
O=C(c1ccc(Cl)c(Cl)c1)N1CCC(F)(CNCc2cccc(-c3cnco3)n2)CC1	0.32	0.32	8.91	-5.9	0.468	1.3	2240	–	–	–	–	–	–
CNc1nc(CNCC2(F)CCN(C(=O)c3ccc(F)c(Cl)c3)CC2)ccc1C	–	0.02	2.14	–	–	0.08	–	–	>80	–	–	–	0.05
O=C(c1ccc(Cl)c(Cl)c1)N1CCC(F)(CNCc2cccc(N3CCC3)n2)CC1	0.45	0.32	10.7	-6.35	0.2	0.45	309	–	–	–	–	–	–
O=C(c1ccc(Cl)c(Cl)c1)N1CCC(F)(CNCc2cccc(-c3nccs3)n2)CC1	0.89	0.45	22.9	-6.26	0.794	1.3	3390	–	–	–	–	–	–
O=C(c1ccc(Cl)c(Cl)c1)N1CCC(F)(CNCc2cccc(-c3cc[nH]n3)n2)CC1	0.32	0.32	1.12	-6.1	0.302	1.3	4070	–	–	–	–	–	–
CN(C)c1cccc(CNCC2(F)CCN(C(=O)c3ccc(Cl)c(Cl)c3)CC2)n1	0.45	0.62	2.95	-6.76	–	0.32	–	–	–	–	–	–	–
CN(C)CCCN1c2ccccc2CCc2ccccc21 [IMIPRAMINE]	–	–	–	–	–	–	–	–	–	80	31	–	–
